Screening results deposited in PubChem by Broad Institute.
The entries come from a sample that favours hits as a whole.
ERp5 block – blocks human ERp5 reductase activity on insulin. Q15084. ERp5 insulin aggregation, absorbance 650 nm, 90 min. inhibition, % at 9.99 µM. 0.05% of 350,000 active. AID 651711;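 active = mean replicate inhibition above about 25%, with every replicate also reaching it, limit read from the data, passing the limit was not always enough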
ERAP1 HTS inh – blocks human ERAP1 aminopeptidase activity. recombinant ERAP1, Leu-AMC fluorescence, 60 min. 0.15% of 340,000 active. inhibition, % at 10.7 µM. AID 652197. Q9NZ08;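 active = mean replicate inhibition of at least 30%, or all replicates individually reaching that 30% level; inactive = mean below 30% and not every replicate reaching it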;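 also: 0% = neutral control wells and 100% = L-leucinethiol positive control wells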
Target sequence (Q9NZ08 whole entry, looked up): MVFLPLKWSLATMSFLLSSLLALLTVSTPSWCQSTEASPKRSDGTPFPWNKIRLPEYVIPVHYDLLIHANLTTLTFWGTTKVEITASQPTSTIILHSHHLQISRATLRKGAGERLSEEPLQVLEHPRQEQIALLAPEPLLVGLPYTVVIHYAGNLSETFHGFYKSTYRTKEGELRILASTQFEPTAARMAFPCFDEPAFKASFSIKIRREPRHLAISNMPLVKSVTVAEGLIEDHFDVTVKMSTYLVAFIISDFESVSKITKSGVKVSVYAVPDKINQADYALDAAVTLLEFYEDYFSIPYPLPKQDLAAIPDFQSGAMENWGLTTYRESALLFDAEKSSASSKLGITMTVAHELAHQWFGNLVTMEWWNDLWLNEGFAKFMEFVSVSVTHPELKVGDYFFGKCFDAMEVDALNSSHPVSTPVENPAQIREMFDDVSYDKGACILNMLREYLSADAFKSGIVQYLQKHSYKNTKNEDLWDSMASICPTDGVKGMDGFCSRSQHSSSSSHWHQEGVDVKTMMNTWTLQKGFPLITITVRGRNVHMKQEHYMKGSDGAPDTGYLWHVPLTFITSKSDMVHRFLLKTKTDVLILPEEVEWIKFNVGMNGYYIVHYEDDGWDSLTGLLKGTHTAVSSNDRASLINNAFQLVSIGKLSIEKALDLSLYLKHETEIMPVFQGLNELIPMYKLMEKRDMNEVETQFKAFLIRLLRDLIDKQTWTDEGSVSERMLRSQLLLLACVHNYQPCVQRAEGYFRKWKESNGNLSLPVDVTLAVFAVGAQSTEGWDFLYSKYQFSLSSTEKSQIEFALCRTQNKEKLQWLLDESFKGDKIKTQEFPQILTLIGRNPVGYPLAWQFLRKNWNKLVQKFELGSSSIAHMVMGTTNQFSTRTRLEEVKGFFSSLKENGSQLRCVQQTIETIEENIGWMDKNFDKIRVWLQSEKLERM
PDI inh – PDI (human) enzyme inhibition; P07237; PDI insulin aggregation turbidity, A650, 90 min; inhibition, % at 10 µM; 0.052% of 350,000 active;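 active = mean inhibition across replicates of 30% or more, whatever share of single replicates reach that level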
S100A4 MyoIIA – blocks human S100A4 binding to myosin IIA peptide | inhibition, % at 10.7 µM | 0.14% of 360,000 active | P26447 | S100A4/TAMRA-MyoIIA peptide fluorescence polarization;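 active = mean inhibition of at least 70% across replicates, with every replicate also reaching that level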
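Material: S100A4 monomer protein / Buffer or medium: 50 mM HEPES pH 7.2, 10 mM CaCl2, 100 mM KCl / Times: 5 min incubation before reading / Benchmarks: neutral control DMSO, positive control TFP / Reagent: labelled myosin peptide probe, 5 nM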
FGF22 binding – FGF22 (human) thermal shift binding. Q9HCT0. recombinant FGF22 thermal shift, SYPRO orange fluorescence; percent of sucrose octasulfate shift, DMSO zero. activity (Tm shift, normalised), % at 9.99 µM. 1.5% of 340,000 active;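 active = mean Tm shift, scaled 0 neutral to 100 positive control, at about 1.3% or above, every replicate too, limit read from the data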
Numbers without * were called inactive; · = no result given; ! = not active in a repeat.

SMILES	ERp5 block	ERAP1 HTS inh	PDI inh	S100A4 MyoIIA	FGF22 binding
Cc1cc(C)c(S(=O)(=O)N2CCC(C(=O)NCc3ccco3)CC2)c(C)c1	·	·	-2	·	·
CN(Cc1ccccc1F)c1ccc(S(=O)(=O)N2CCCC2)cn1	2	-1	9	-1	0
CC(=O)N(c1cc(C)ccc1C)c1ccccc1[N+](=O)[O-]	0	-1	-4	0	43*
COc1ccc(N=Nc2c(N)nn(C)c2N)cc1	-2	9	-3	0	44*
COC(=O)c1cc(OC)c(OC)cc1NC(=S)Nc1cccc(C(C)=O)c1	·	·	-3	·	·
Cc1ccc(/C=C2\SC(=O)N(CCC(=O)N3CCN(C)CC3)C2=O)cc1	-4	-2	-19	4	0
CCC(C)C(NC(=O)OC(C)(C)C)C(=O)NC(C)C(N)=O (configuration not stated)	-7	0	-1	4	43*
CC(=O)Nc1c(C)ccc2nsnc12	·	·	2	·	·
COC(=O)[C@]1(C)N[C@H](CN(C)C(=O)Nc2ccc(OC)cc2)[C@@H]2C(=O)N(C)C(=O)[C@@H]21	8	·	6	5	0
C[C@@H]1CN([C@@H](C)CO)S(=O)(=O)c2ccc(Br)cc2O[C@H]1CN(C)C(=O)c1ccncc1	-2	2	-5	-3	43*!
CC(=O)c1ccc(OCc2cc(C(=O)N3CCC(c4ccncc4)CC3)no2)cc1	2	0	-1	2	0
CCCC(=O)Nc1cc(C(=O)O)ccc1Sc1ccc(C)cc1	0	1	-3	2	43*
COc1ccc2[nH]c(=O)c(C(c3nnnn3CC3CCCO3)N3CCCCC3)cc2c1 (configuration not stated)	5	-1	18	-6	43*
COc1cc(/C=C/C(=O)O)cc(S(=O)(=O)NCCCC(=O)O)c1OC	-1	0	-1	-3	43*
CC(=O)N1CCN(Cc2nc(-c3cccc(Cl)c3)no2)CC1	-2	5	0	0	43*
CC(c1ccncn1)N(C)Cc1nc(-c2ccc(C(F)(F)F)cc2)no1 (configuration not stated)	0	7	-5	-3	0
CC1(C)NC(=O)N(CCCCOc2ccc(Cl)cc2C=O)C1=O	5	0	-1	0	43*
CC1C2CCC(C2)C1OC(=O)c1ccccc1C(=O)O (configuration not stated)	-3	-2	4	2	44*
CS(=O)(=O)N(CC(=O)Nc1ccccc1C(=O)N1CCCC1)c1ccc2c(c1)OCO2	-3	-3	-5	4	43*
CN1CCN(C(=O)CCN2C(=O)S/C(=C/c3ccc(Cl)cc3)C2=O)CC1	3	-3	-6	-4	43*
COc1ccc(OCc2nnc(NC(=O)Nc3ccccc3F)s2)cc1	-1	-4	0	-9	0
CCC(=O)Nc1cc(C(=O)O)ccc1Sc1ccc(C)cc1	-6	3	-5	-1	0
CC(c1ccon1)N(C)Cc1cn[nH]c1-c1ccc(-c2ccccc2)cc1 (configuration not stated)	4	2	1	-4	0
CCc1cc(OCCCCNCc2ccccc2)ccc1Cl	·	·	54*	·	·
COc1ccc(-c2csc(N3CCSCC3)n2)cc1	5	-3	9	-7	0
SMILES	ERp5 block	ERAP1 HTS inh	PDI inh	S100A4 MyoIIA	FGF22 binding
O=C(NC(=S)Nc1nc(-c2ccccc2)cs1)c1cccnc1	3	10	-4	-4	43*
CCCCCCC[C@H](N)[C@H](O)C(=O)N(C)[C@@H](CCS(C)=O)C(=O)N[C@@H](Cc1ccc(O)cc1)C(=O)N[C@@H](Cc1ccc(O)cc1)C(=O)O (some centres not stated)	6	50*	2	4	0
CSc1c(-c2ccccc2)nc2ccccc2c1C(=O)O	·	·	1	·	·
COc1ccccc1-c1ccc2c(c1)[C@@H]1[C@@H](CCN1S(=O)(=O)c1ccccc1)[C@H](CO)N2	-2	1	·	1	-1
OC(Cc1ccccc1Br)c1ncc(-c2ccc(Cl)cc2)[nH]1 (configuration not stated)	-3	6	-5	-3	2.7*
COc1ccccc1S(=O)(=O)N(C)C[C@@H]1Oc2cc(C#CCC(C)C)ccc2S(=O)(=O)N([C@H](C)CO)C[C@H]1C	-1	3	·	3	0
